Source: PubChem BioAssay
Shown are actives, neighbours in structure and some others; about 2% of the full set was active somewhere.
MT1-MMP act inh: blockers of MT1-MMP proenzyme processing, primary screen, HT1080 RFP-PRO-GFP cells, GFP/RFP fluorescence | Matrix metalloproteinase-14 (Homo sapiens), P50281 | GFP/RFP ratio fluorescence, overnight; percent of plate control window, DMSO zero | GFP/RFP ratio change, % at 20 µM | 360,000 compounds, 0.061% hits | AID 651647, 2012;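 active = GFP/RFP ratio change of at least 30% with cell ATP level not reduced by more than half and red fluorescence within 50% of control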
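Material: RFP-PRO-GFP reporter HT1080 cells. Dosing: single-point 20 µM compound, 1% DMSO. Controls: DMSO and RFP-L50D-GFP cell wells. Timing: cells overnight before dosing, compound overnight, 37 °C, 5% CO2. Measure: GFP/RFP fluorescence ratio.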
Exocytosis inh: LAMP-1 surface exposure blockers, TALL-104 cells – cell-based, flow cytometry, MLPCN library, primary screen; TALL-104 LAMP-1 surface exposure; cells stimulated with thapsigargin and PMA; inhibition, % at 10 µM; 360,000 compounds, 0.66% hits;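 active = inhibition above about 55%, limit read from the data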
VLA-4 inh: inhibition in human VLA-4 binding assay, primary screen, VLA-4 allosteric modulator project, MLPCN library, flow cytometry, VLA-4 expressing cells; Integrin alpha-4 (Homo sapiens), P13612; ligand binding flow cytometry; inhibition, % (about 7 µM as worked out from the volumes in the protocol); 330,000 compounds, 0.2% hits; in the data active = inhibition above about 50%
DAGLB inhibitor: DAGLB lipase inhibitors, primary screen, biochemical, fluorescence, HTS | Diacylglycerol lipase-beta (Homo sapiens), Q8NCG7 | HEK293T DAGLB membrane lysate, EnzChek fluorogenic substrate | 340,000 compounds, 0.059% hits | AID 504411, 2011 | inhibition, % at 5.17 µM; in the data active = inhibition above about 34%;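 note: 0% = enzyme with vehicle and 100% = wells lacking enzyme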
ABCB6 inh MLPCN: ABCB6 transporter inhibitors, primary screen, K562-ABCB6 cells, flow cytometry, MLPCN library. ATP-binding cassette sub-family B member 6 (Homo sapiens), Q9NP58. K562-ABCB6 porphyrin accumulation, 1 h; active compounds read low. 360,000 compounds, 0.19% hits. fluorescence ratio to DMSO, % at 10 µM. AID 602162, 2011;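 active = fluorescence ratio to DMSO below 75%, the collection mean minus 3 SD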;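 note: signal is porphyrin accumulated inside mitochondria; 100% equals median channel fluorescence of DMSO control wells; lower ratio means ABCB6 inhibition with less porphyrin fluorescence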
FGF22 binding: binders of human FGF22 protein, primary screen, FGF22 synaptogenesis inhibitor project, biophysical, thermal shift, single point; Fibroblast growth factor 22 (Homo sapiens), Q9HCT0; recombinant FGF22 thermal shift, SYPRO orange fluorescence; percent of sucrose octasulfate shift, DMSO zero; activity (Tm shift, normalised), % at 9.99 µM; 340,000 compounds, 1.5% hits;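 active = mean Tm shift, scaled 0 neutral to 100 positive control, at about 1.3% or above, every replicate too, limit read from the data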
Target sequence (Q9HCT0 whole entry, looked up): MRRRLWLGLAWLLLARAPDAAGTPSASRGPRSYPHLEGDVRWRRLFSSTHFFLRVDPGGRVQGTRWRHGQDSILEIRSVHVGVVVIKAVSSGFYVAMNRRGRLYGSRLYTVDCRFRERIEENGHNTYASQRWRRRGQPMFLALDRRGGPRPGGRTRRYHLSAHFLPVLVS
* hit, by the source's call; i = inactive; x = no result shown.

SMILES | MT1-MMP act inh | Exocytosis inh | VLA-4 inh | DAGLB inhibitor | ABCB6 inh MLPCN | FGF22 binding
CCc1ccc(CNC(=O)c2nn(C)c3c2CS(=O)(=O)c2ccccc2-3)cc1 | 2 | 5 | -10 | 1 | 97 | 68*
Cc1sc2nc(CN3CCN(S(=O)(=O)c4cccc5nonc45)CC3)[nH]c(=O)c2c1C | 0 | 1 | 14 | -1 | 24* | x
O=C1CCC(c2ccccc2)=NN1 | 4 | -7 | 2 | 0 | 110 | 0
COc1ccccc1C(=O)Nc1nc(-c2ccc(S(=O)(=O)N3CCOCC3)cc2)cs1 | -10 | 65* | -6 | 0 | 90 | x
O=C(O)COc1ccccc1/C=N/NC(=O)CSc1nc2ccccc2n1Cc1ccc(Cl)cc1 | 3 | -2 | 2 | 9 | 99 | 1.4*
CCOC(=O)C1=C(Cc2ccc(F)cc2)C(=O)c2ccccc2C1=O | -76 | 100* | i | 3 | 543 | x
O=C1C=CC(=O)N1Cc1ccccc1 | 2 | 10 | 54* | 4 | 99 | 0
O=C(c1ccc(OC2CCN(Cc3ccccn3)CC2)cc1)N1CCCCO1 | 2 | -2 | 8 | 1 | 94 | 43*
CC12C(=O)N(c3nccs3)C(=O)C1(C)C1CCC2O1 (centres undefined) | -6 | 4 | x | x | 97 | 43*
O=C(C[C@H]1C[C@H]2c3cc(NC(=O)Cc4ccncc4)ccc3O[C@H]2[C@@H](CO)O1)NCc1ccncc1 | x | x | x | x | x | 0
CSc1ccccc1NC(=O)Nc1ccccc1 | -2 | 3 | 0 | -3 | 99 | 0
CCC(=O)Nc1ccc2c(c1)OC[C@@H](C)N(C(=O)CN(C)C)C[C@@H](C)[C@H](OC)CN(C)C2=O | x | x | x | x | x | 0
O=C(CN1CCOCC1)Nc1cccc(S(=O)(=O)N2CCCCCC2)c1 | 0 | -1 | 9 | -1 | 103 | 0
CCOC(=O)[C@@H]1[C@H]2COc3ccccc3[C@@H]2N2C(=O)N(c3ccc(F)cc3)C(=O)[C@@]12C | -2 | -4 | 6 | -1 | 92 | 45*
O=c1oc(-c2ccccc2F)nc2c1cnn2-c1ccccc1 | -2 | 84* | 31 | 5 | 94 | x
Cc1nnc(NC(=O)CS(=O)(=O)Cc2ccccc2)s1 | -6 | -4 | x | 1 | 106 | 0
O=[N+]([O-])CC(c1ccccc1)c1c[nH]c2ccccc12 (centres undefined) | -2 | -3 | -5 | x | 88 | 0
CCOC(=O)C1=C(CSc2nc(-c3ccccc3)ccc2C#N)OC(N)=C(C#N)C1c1ccc(OC)cc1 (centres undefined) | -42 | 75* | -272 | -1 | 430 | x
CNC[C@@H]1Oc2ncc(-c3ccccc3F)cc2C(=O)N([C@@H](C)CO)C[C@@H]1C | x | x | x | x | x | 0
Cc1cc(/C=C2/SC(=S)N(c3ccc([N+](=O)[O-])cc3)C2=O)c(C)n1-c1cccnc1 | -16 | 58* | -45 | 0 | 124 | 43*
O=C1c2ccccc2C(=O)N1N(c1ccccc1)c1ccccc1 | 0 | -1 | x | -2 | 98 | 0
CCC(C)C(=O)Nc1nnc(SCC(=O)Nc2ccccc2F)s1 (centres undefined) | 2 | 3 | 3 | 2 | 100 | 44*
C[C@@H]1CCCCO[C@@H](CN(C)S(C)(=O)=O)[C@H](C)CN([C@H](C)CO)C(=O)c2cc(NC(=O)Nc3ccc4c(c3)OCO4)ccc2O1 | x | x | x | x | x | 0
C[C@H]1CN([C@@H](C)CO)C(=O)Cc2cc(NC(=O)CCN3CCOCC3)ccc2O[C@H]1CN(C)Cc1ccccc1 | x | x | x | x | x | 1
O=C(COC(=O)CN1C(=O)C2CCCCC2C1=O)Nc1cc(S(=O)(=O)N2CCOCC2)ccc1Cl (centres undefined) | -2 | 3 | 6 | -2 | 103 | 0
